# Results of several laboratories.
# Each line is one published result; the experiments were not run side by side.
# Target: Tyrosine-protein kinase Fer (FER, Homo sapiens, UniProt P16591)
Compound,effect on,action,method,cell line,concentration,endpoint,value
COc1cc2ncnc(Nc3ccc(Oc4ccccc4)c(C)c3C)c2cc1OC,enzyme activity,inhibitor,,,1 µM,inhibition,18%
CCN(CC)CCNC(=O)c1c(C)[nH]c(/C=C2\C(=O)Nc3ccc(F)cc32)c1C,enzyme activity,inhibitor,,,0.3 µM,inhibition,-42%
COc1cc2nccc(Oc3ccc(NC(=S)NC(=O)c4ccccc4C)cc3)c2cc1OC,enzyme activity,inhibitor,,,0.5 µM,remaining activity,58.2%
CC(C)(C)c1nc(-c2cccc(NS(=O)(=O)c3c(F)cccc3F)c2F)c(-c2ccnc(N)n2)s1,enzyme activity,inhibitor,radiometric,,1 µM,remaining activity,94%
COc1cccc(CNC(=O)c2nc3scc(COCc4ccc(C(=O)O)cc4)c3c(=O)[nH]2)c1,cell-free assay,,competition with immobilised ligand,,1 µM,remaining binding,100%
COc1cc(Cl)c(C(=O)N[C@@H](CN[C@H]2CC[C@@H](N)CC2)Cc2ccc(C#N)cc2)cc1-c1ccc(CN[C@H](C)c2ccc(C)cc2)o1,enzyme activity,inhibitor,,,1 µM,remaining activity,96%
C[S+]([O-])c1ccc(-c2nc(-c3ccncc3)c(-c3ccc(F)cc3)[nH]2)cc1 (stereo not shown),cell-free assay,,,,0.5 µM,remaining signal,95%
Cc1c[nH]c2nccc(Oc3c(F)cc(Nc4cc(Cl)nc(N)n4)cc3F)c12,cell-free assay,,competition with immobilised ligand,,0.1 µM,remaining binding,100%
COc1cc(Nc2c(C#N)cnc3cc(OCCCN4CCN(C)CC4)c(OC)cc23)c(Cl)cc1Cl,cell-free assay,,,,0.5 µM,remaining signal,54.6%
O=C(O)[C@@H]1[C@@H](Cn2nnc3ccccc3c2=O)CC[C@H]1C(=O)c1ccc(OCCC2CCOCC2)cc1,cell-free assay,,competition with immobilised ligand,,1 µM,remaining binding,87%
COc1cc2ncnc(Nc3ccc(F)c(Cl)c3)c2cc1OCCCN1CCOCC1,cell-free assay,,,,0.5 µM,remaining signal,94.1%
Cc1ccc(NC(=O)c2ccc(C)c(C(F)(F)F)c2)cc1C#Cc1nn(C2CCC(O)CC2)c2ncnc(N)c12 (stereo not shown),cell-free assay,,,,10 µM,remaining signal,67%
Cc1cc(NC(=O)c2cccc3cc(-c4cccc5[nH]nc(N)c45)ccc23)ccc1F,enzyme activity,inhibitor,,,0.1 µM,activity vs control,106%
CNC(=O)c1cc2c(Oc3ccc(NC(=O)C4(C(=O)Nc5ccc(F)cc5)CC4)cc3)ccnc2cc1OC,enzyme activity,inhibitor,radiometric,,1 µM,inhibition,74%
Cc1ccc(Nc2nccc(N(C)c3ccc4c(C)n(C)nc4c3)n2)cc1S(N)(=O)=O,enzyme activity,inhibitor,,,10 µM,inhibition,71%
COc1cc2nccc(Oc3ccc(NC(=O)c4c5n(n(-c6ccc(F)cc6)c4=O)CCCC5)cc3)c2cc1OC,enzyme activity,inhibitor,,,0.1 µM,inhibition,-14%
CCOCCn1cc(C(=O)Nc2ccc(-n3nc(-c4cccnc4)cc3C(F)(F)F)cn2)ccc1=O,cell-free assay,,competition with immobilised ligand,,1 µM,remaining binding,100%
C=CC(=O)Nc1cc(Nc2nccc(Nc3cc(Cl)c(F)cc3C(C)(C)O)n2)c(OC)cc1N1CC[C@@H](N(C)C)C1,enzyme activity,inhibitor,,,1 µM,inhibition,8%
O=C(N1CCS(=O)(=O)CC1)N1C[C@H](c2ccc(OC(F)(F)F)cc2)C[C@H](c2nc(C3CC3)no2)C1,cell-free assay,,competition with immobilised ligand,,1 µM,remaining binding,100%
O=C1Nc2ccc(Cl)cc2C1=Cc1cc(Cl)c(O)c(Cl)c1,cell-free assay,,,,0.5 µM,remaining signal,92.1%
CNc1cccc2cc(C(=O)Nc3ccc(C(=O)O)cc3)c(=O)[nH]c12,enzyme activity,inhibitor,,,10 µM,inhibition,1.6%
CCN1CCN(Cc2ccc(NC(=O)c3ccc(C)c(/C=C/c4cnc5[nH]ccc5c4OC)c3)cc2C(F)(F)F)CC1,target engagement in cells,inhibitor,chemoproteomics,A-375,50 nM,inhibition,-10.4%
COc1ccc(C(=O)Nc2sc3c(c2C(N)=O)CCCC3)cc1OC,enzyme activity,inhibitor,,,0.5 µM,remaining activity,89.8%
CN(C)C(=O)Cn1cc(-c2nc(C3(c4ccc(-c5cnc(N)nc5)cc4)CC3)no2)cn1,cell-free assay,,competition with immobilised ligand,,1 µM,remaining binding,79%
N#CCCc1ccc2c(c1)-c1[nH]c3ccc([N+](=O)[O-])cc3c1CC(=O)N2,cell-free assay,,,,0.5 µM,remaining signal,72.7%
CN1CC(Oc2cnc(C#N)cc2-c2ccn3nc(NC(=O)C4CC4)cc3c2)C1,enzyme activity,inhibitor,,,1 µM,inhibition,1%
CC(=O)N1CCC(c2ccc(C(=O)NC3=NCCN3)cc2C(F)(F)F)CC1,cell-free assay,,competition with immobilised ligand,,1 µM,remaining binding,93%
CCN(CC)CCNC(=O)c1c(C)[nH]c(/C=C2\C(=O)Nc3ccc(Cl)cc32)c1C,enzyme activity,inhibitor,,,0.5 µM,remaining activity,17.7%
CNC(=O)c1cc(Oc2ccc(NC(=O)Nc3ccc(Cl)c(C(F)(F)F)c3)cc2)ccn1,enzyme activity,inhibitor,,,0.3 µM,inhibition,-8%
O=C(Nc1cnn(-c2csc(C(=O)NC3COC3)c2)c1)Nc1ccccc1Cl,enzyme activity,inhibitor,,,5 µM,remaining activity,101%
Nc1cnc(N2CCc3cc(S(=O)(=O)Nc4c(F)cc(Cl)cc4F)cc(N4CCCC4=O)c32)nc1,cell-free assay,,competition with immobilised ligand,,1 µM,remaining binding,100%
